The values below come from ChEMBL document CHEMBL4364301 (Eur J Med Chem, 2019).

The target in data set [1] is Voltage-gated inwardly rectifying potassium channel KCNH2 (Homo sapiens, UniProt Q12809). As to the kind of experiment: Inhibition of human ERG expressed in CHO cells by whole-cell voltage-clamp analysis. In kind it is cell-based. In a few lines:
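CHO cells expressing hERG were held in Dulbecco's PBS with Ca/Mg, pH 7–7.2, at room temperature. Tail currents were recorded by automated whole-cell voltage clamp after 300 s exposure. […] Quinidine served as positive control and 0.25% DMSO buffer as negative control.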

The nature of data set [2]: Protein binding in human plasma. In kind it is ADME, cell-free. The note with it: read-out: PPB (converted).
The next data set has as its system CWR22R. Kind of data set: Antiproliferative activity against human 22Rv1 cells assessed as reduction in cell growth incubated for 96 hrs by propidium iodide based 2D monolayer assay. In kind it is functional. In a few lines:
(§1)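 After 24 h recovery, compound in medium or medium alone (control wells) was added at 10 half-log concentrations from 0.0032 to 100 µM, in triplicate, with at most 0.3% DMSO. After 96 h, wells were PBS-washed, stained with 7 µg/ml PI and 0.1% Triton X-100, and fluorescence read at 530/620 nm. IC50 came from a 4-parameter fit, geometric mean.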

Data set [3] in a line: Metabolic stability in liver microsomes (unknown origin) assessed as intrinsic clearance per mg of protein at 3 uM measured upto 45 mins in presence of NADPH by LC-MS/MS analysis. In kind it is ADME, Microsome. Particulars: read-out: CLH. In a few lines:
(§2)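 Pooled liver microsomes at 0.5 mg/mL protein in 0.1 M phosphate buffer pH 7.4 were incubated with 3 μM compound (0.25% DMSO) at 37 °C. Reactions were started with 1 mM NADPH and sampled at 0, 5, 15, 30 and 45 min. A minus-NADPH control ran for 45 min. Reactions were quenched in methanol and analysed by LC-MS/MS to give CLint and t1/2.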
For orientation: Microsomes from liver hold many membrane-bound enzymes, among them those of drug oxidation.

Another data set concerns VCaP. As to the kind of experiment: Antiproliferative activity against human VCaP cells assessed as reduction in cell growth incubated for 96 hrs by propidium iodide based 2D monolayer assay. In kind it is functional. A digest of the protocol: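 VCaP cells in RPMI 1640 with 10% FCS at 37 °C, 5% CO2, seeded 4,000–20,000 cells/well and left 24 h before dosing. Compounds from DMSO stocks were diluted in half-log steps in medium, 10 concentrations 0.0032–100 μM, triplicate wells, max 0.3% DMSO. After 96 h, cells were washed, stained with 7 μg/ml propidium iodide plus 0.1% Triton X-100 for 1–2 h at room temperature, and fluorescence read at ex 530/em 620 nm.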

Data set [4] can be described thus: Metabolic stability in liver microsomes (unknown origin) assessed as half life at 3 uM measured upto 45 mins in presence of NADPH by LC-MS/MS analysis. In kind it is ADME, Microsome. In a few lines: as §2
The subject of the next data set is DU-145. As to the kind of experiment: Antiproliferative activity against human DU145 cells assessed as reduction in cell growth incubated for 96 hrs by propidium iodide based 2D monolayer assay. In kind it is functional. A digest of the protocol: as §1
Another data set concerns LNCaP. Kind of data set: Antiproliferative activity against human LNCAP cells assessed as reduction in cell growth incubated for 96 hrs by propidium iodide based 2D monolayer assay. In kind it is functional. In a few lines:
as §1

Chain of Voltage-gated inwardly rectifying potassium channel KCNH2 (Q12809 whole entry): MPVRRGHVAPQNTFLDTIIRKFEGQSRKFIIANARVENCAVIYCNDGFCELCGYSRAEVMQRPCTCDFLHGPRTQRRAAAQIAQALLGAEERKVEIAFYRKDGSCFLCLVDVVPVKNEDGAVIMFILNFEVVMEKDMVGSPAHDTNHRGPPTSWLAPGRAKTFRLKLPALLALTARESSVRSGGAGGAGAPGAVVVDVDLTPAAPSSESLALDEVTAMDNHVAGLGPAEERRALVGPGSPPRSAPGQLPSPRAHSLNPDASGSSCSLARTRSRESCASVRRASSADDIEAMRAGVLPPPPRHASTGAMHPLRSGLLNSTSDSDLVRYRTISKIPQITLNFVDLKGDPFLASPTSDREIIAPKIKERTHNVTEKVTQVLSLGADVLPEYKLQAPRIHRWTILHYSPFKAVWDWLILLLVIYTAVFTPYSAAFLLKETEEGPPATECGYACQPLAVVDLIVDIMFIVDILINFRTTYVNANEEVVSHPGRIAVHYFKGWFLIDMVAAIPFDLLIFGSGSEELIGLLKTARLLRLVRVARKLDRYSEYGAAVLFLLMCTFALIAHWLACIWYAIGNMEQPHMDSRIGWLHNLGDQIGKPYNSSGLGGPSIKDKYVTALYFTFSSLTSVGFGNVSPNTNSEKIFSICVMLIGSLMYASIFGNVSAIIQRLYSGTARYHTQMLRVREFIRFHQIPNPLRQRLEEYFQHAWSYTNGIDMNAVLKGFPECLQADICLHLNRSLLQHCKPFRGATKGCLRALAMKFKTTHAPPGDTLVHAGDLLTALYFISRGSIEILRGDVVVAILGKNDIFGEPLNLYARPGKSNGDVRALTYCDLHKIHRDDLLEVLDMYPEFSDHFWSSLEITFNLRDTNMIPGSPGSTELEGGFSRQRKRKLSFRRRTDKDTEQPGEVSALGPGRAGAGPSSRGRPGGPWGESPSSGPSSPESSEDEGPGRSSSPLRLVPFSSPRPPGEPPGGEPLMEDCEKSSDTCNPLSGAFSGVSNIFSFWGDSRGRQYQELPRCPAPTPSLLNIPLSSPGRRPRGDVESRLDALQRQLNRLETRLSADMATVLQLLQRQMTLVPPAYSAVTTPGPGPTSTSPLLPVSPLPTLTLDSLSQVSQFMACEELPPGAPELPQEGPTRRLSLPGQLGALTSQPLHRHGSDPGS

As a reminder, the IC50 is the concentration that gives 50% inhibition. By half-life is commonly meant how long it takes for the measured level to halve. Turning to `C[C@](O)(CS(=O)(=O)c1ccc(F)cc1)C(=O)Nc1ccc(C#N)c(C(F)(F)F)c1` [(R)-BICALUTAMIDE], the IC50 in data set [1] is above 25 µM; in the data set with VCaP it was 51.6 µM; with DU-145 (DU-145, 96 h) it was 45.4 µM. Further, the fraction unbound in data set [2] was 0.02. Besides, the Activity entry in the data set with CWR22R, in the data set with VCaP, with DU-145 and in the data set with LNCaP was “Dose-dependent effect” each time. Further, in data set [3], the microsomal CLint at 3 µM was 6.48 µL/min/mg. The half-life at 3 µM in data set [4] was determined as 3.57 h.
